A selection: hits, their analogues and other compounds. The true share with any hit is near 4.2%.
Cl transport mod: KCC2 cotransporter modulators, thallium flux, primary screen, cell-based, HEK293 KCC2, FluoZin-2 fluorescence, MLSMR; 190,000 compounds, 2.2% hits; KCC2 cells, thallium flux FluoZin-2 fluorescence; AID 1456, 2008; Solute carrier family 12 member 5 (Homo sapiens), Q9H2X9; B-score of Tl+ flux slope (higher = more flux/activation; lower = inhibition) at 10 µM;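 active means thallium flux slope and its plate-corrected score both differing from the plate sample mean at a set confidence after two filtering rounds, in either direction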;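 further: slope of fluorescence scaled to starting intensity during 10 to 20 s after thallium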
Rad51 HR inh: human RAD51 strand exchange inhibitors, primary screen, biochemical, fluorescence. DNA repair protein RAD51 homolog 1 (Homo sapiens), Q06609. hRad51 DNA strand exchange, fluorescence dequenching. inhibition, % at 10 µM. 200,000 compounds, 0.085% hits. AID 1385, 2008;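 active means inhibition above 40% at the single screening dose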;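 further: 0% = DMSO control wells and 100% = blanks with heterologous ssDNA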
Target sequence (Q06609 whole entry, looked up): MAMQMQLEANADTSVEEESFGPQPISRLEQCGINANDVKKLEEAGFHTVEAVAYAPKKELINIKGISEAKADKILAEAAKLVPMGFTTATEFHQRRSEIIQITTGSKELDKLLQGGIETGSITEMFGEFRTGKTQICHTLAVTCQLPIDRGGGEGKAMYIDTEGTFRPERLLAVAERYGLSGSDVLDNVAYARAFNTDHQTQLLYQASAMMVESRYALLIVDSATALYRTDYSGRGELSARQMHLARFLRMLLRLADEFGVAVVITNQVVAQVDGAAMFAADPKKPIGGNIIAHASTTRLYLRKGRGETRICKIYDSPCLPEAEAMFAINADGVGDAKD
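material = hRad51 filaments on single-stranded DNA | reagent = Donor/quencher-labelled 47-bp dsDNA substrate | compound = 10 µM final, single point | schedule = strand-exchange reaction 15 min at room temperature | measured by = fluorescein emission 520 nm, excitation 485 nm | read-out basis = % inhibition versus plate control and blank means | benchmarks = plate controls and plate blanks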
Autophagy mod: autophagy modulators in MEF cells, primary screen, imaging, high-content, MEF GFP-LC3 | 190,000 compounds, 0.98% hits | AID 463193, 2010 | MEF GFP-LC3 puncta imaging; test concentration mostly 10 µM | calls only at 10 µM (by protocol);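 active means percentage of spot-positive cells more than 3 SD above its plate mean, without a fluorescence outlier flag or 80% toxicity; inconclusive means no clear call, values can overlap the other calls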;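 further: spot-positive cell cutoff set from DMSO-treated cells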
WT yeast gro inh: growth inhibition of WT strain, primary screen, mitochondrial fusion inhibitor project, WT and mutant strains, chemical genetic. mitochondrial fusion phenotypic screen. inhibition, % at 10 µM. 190,000 compounds, 2.1% hits. AID 1362, 2008; in the data active means inhibition above about 58%; tested in S. cerevisiae
SKKanGAS inh: S. pyogenes SKKanGAS growth inhibitors in kanamycin, primary screen, streptokinase expression inhibitor project, SKKanGAS strain, BacTiter-Glo luminescence; 300,000 compounds, 1.3% hits; inhibition, % at 7.5 µM; 6 h;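 active means mean replicate score, as percent of positive control median, at least 50; inconclusive means mean below 50 but one replicate at or above 50; inactive means mean and every replicate below 50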;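 further: strain carries kanamycin resistance gene driven by streptokinase promoter and grows in 40 µg/ml kanamycin; loss of luminescence reflects streptokinase promoter inhibition or plain growth inhibition; 0% = median of DMSO wells and 100% = positive control at its reference dose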
Ins promoter up: insulin promoter activators in MIN6 cells, imaging, high-content screening, mouse beta cells; z-score at 5 µM; MIN6 insulin promoter-GFP reporter; active compounds read high; 190,000 compounds, 0.3% hits;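 active means z-score above 3 at 5 µM with at least 500 cells counted in the well; inconclusive means wells under 500 cells, flagged as cytotoxic or low count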
KCC2 secondary: KCC2 modulators in sodium-free buffer, confirmation, cell-based, HEK293 KCC2, thallium flux, secondary assay | 3,700 compounds, 15% hits | normalised thallium flux (F/F0 slope) at 10 µM | FluoZin2 fluorescence; active compounds read high | AID 1713, 2009 | shares compounds with Cl transport mod;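 active means thallium flux slope above the same plate's solvent-only control mean plus 3 SD; inconclusive means the two replicate wells disagree; inactive means no significant difference from solvent-only control wells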
KCC2 bumet counter: thallium flux persisting under bumetanide in KCC2 cells, confirmation, counter-screen for KCC2 modulator project, cell-based, HEK293 KCC2, FluoZin2, secondary assay 3; 3,700 compounds, 49% hits; normalized thallium flux at 10 µM; HEK293-KCC2 + bumetanide/ouabain; active compounds read high; shares compounds with Cl transport mod;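 active means thallium entry rate above the same plate's blocked-transporter control wells by more than 3 SD; inconclusive means the two repeat wells disagree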;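 further: raw slope of fluorescence over initial fluorescence between 10 and 20 s after thallium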
KCC2 secondary2: KCC2 modulators without ouabain present, confirmation, cell-based, HEK293 KCC2, thallium flux, FluoZin2, secondary assay 2. thallium flux FluoZin2 fluorescence; actives lie on both sides; F/F0 rise rate, 10–20 s post-thallium. normalized thallium flux at 10 µM. shares compounds with Cl transport mod. 3,700 compounds, 23% hits;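 active means thallium flux slope more than 3 SD above or below the plate's solvent-only control mean, mostly below; inconclusive means the two repeat wells disagreed; inactive means no significant shift from solvent-only controls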;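 further: raw slope with 0.1% DMSO as baseline and bumetanide as block control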
HEK293 Tl flux: thallium flux modulation in parental HEK cells, confirmation, counter-screen for KCC2 modulator project, cell-based, counterscreen 1 | 3,700 compounds, 46% hits | HEK293 parental cells, thallium flux FluoZin2, ouabain; baseline-ratio fluorescence slope, 10–20 s after thallium | shares compounds with Cl transport mod | thallium flux rate (normalised fluorescence) at 10 µM | AID 1716, 2009;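 active means thallium flux rate significantly above the same plate's solvent-only control wells, beyond their mean plus 3 SD; inconclusive means the two replicate wells gave conflicting results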
KCC2 ouabain: KCC2 inhibitors and activators, ouabain retest, confirmation, HEK-KCC2 cells; shares compounds with Cl transport mod; raw Tl+ flux slope (below DMSO = inhibition, above = activation) at 10 µM; 3,700 compounds, 48% hits; HEK293-KCC2, thallium flux FluoZin2 fluorescence; bidirectional: low = inhibitor, high = activator;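 active means thallium flux slope beyond 3 SD from same-plate DMSO control mean in most replicates, usually higher, sometimes lower; inconclusive means repeat tests gave conflicting results; inactive means no significant difference from controls in most replicates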;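 further: slope of initial-normalized fluorescence between seconds 10 and 20 after thallium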
HEK counter2: native HEK Tl+ uptake effects, second counter-screen – HEK cells, counterscreen 2, counter-screen for KCC2 modulator project, confirmation; AID 1718, 2009; HEK293 parental, thallium flux FluoZin-2 fluorescence slope; thallium flux slope at 10 µM; 3,700 compounds, 33% hits; shares compounds with Cl transport mod;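 active means thallium flux slope above the same plate's solvent-control mean plus 3 SD in both duplicate wells; inconclusive means duplicate wells that disagreed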;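 further: run without ouabain in cells lacking the KCC2 cotransporter; slope of fluorescence scaled to its starting value between 10 and 20 s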
Starred values were filed as active, the others as inactive; i = inactive; u = inconclusive; x = no result shown.

SMILES	Cl transport mod	Rad51 HR inh	Autophagy mod	WT yeast gro inh	SKKanGAS inh	Ins promoter up	KCC2 secondary	KCC2 bumet counter	KCC2 secondary2	HEK293 Tl flux	KCC2 ouabain	HEK counter2
Cc1nn(CCCC(=O)N2CCc3ccccc3C2)c(=O)c2cc3sccc3n12	-6.5*	x	i	-1	-3	0.01	0.0058	0.0051	u	u	0.012*	0.011
COc1ccc(-c2nnc(SCc3nc4ccccc4c(=O)[nH]3)o2)cc1	-0.39	-4	x	x	-1	-0.55	x	x	x	x	x	x
CCCc1oc2c(c(=O)c1CC)C(=O)CC(C)(C)C2	x	-46	i	9	3	0	0.016	0.0046	0.028	u	0.015	0.011
CC(C)OCCCn1c(=S)[nH]c2ncccc2c1=O	13*	x	i	14	-1	0.38	0.017*	0.034*	0.031	0.016*	0.03*	0.012*
Cc1cc(-c2n[nH]c(=S)n2/N=C/C(Cl)=C/c2ccccc2)n[nH]1	4.9*	7	i	-6	22	x	0.0093	0.013*	0.037	u	0.02	0.011
Cc1cccc(N(Cc2ccccc2)C(=O)c2cc(S(=O)(=O)N3CCOCC3)ccc2Cl)c1	x	x	x	x	-19	x	x	x	x	x	x	x
COc1ccccc1C(=O)NNC(=O)c1sccc1-n1cccc1	x	-16	i	-13	-4	-0.08	u	0.046*	0.048*	0.04*	0.05*	0.04*
Cc1cc(Cl)ccc1OCC(=O)NNC(=O)c1cnccn1	9.5*	13	i	-3	3	-0.89	0.006	0.015*	0.031	0.015*	u	0.013*
NC(=S)N/N=C/c1coc2c(ccc3ccccc32)c1=O	-0.02	4	i	-3	1	0.08	x	x	x	x	x	x
COC(=O)c1ccccc1NC(=S)NC(=O)COc1ccccc1Cl	19*	x	i	35	17	0.06	0.023*	0.05*	u	0.012*	0.024*	0.016*
S=C(Nc1ccccc1)Nc1nc2ccccc2n1CCOc1ccc(Br)cc1	3.4*	-5	i	0	6	-2.1	0.0099	0.032*	0.031	0.01*	0.023	u
COc1ccccc1C(=O)NNC(=O)C(=O)NC(C)C	4.3*	2	i	-14	-4	x	0.014*	0.02*	0.029	0.011*	u	0.011*
O=C(CCCCCn1c(=S)[nH]c2ccccc2c1=O)NCc1ccc2c(c1)OCO2	0.7	-9	i	6	2	-0.56	x	x	x	x	x	x
O=C(N/N=C/c1ccc(-c2cccc([N+](=O)[O-])c2)o1)c1ccccc1O	3.4*	-6	i	19	23	-0.13	0.011	0.024*	0.038	0.012*	0.032*	u
CCN(CC)c1ccc2cc(-c3nc4ccccc4n3C)c(=O)oc2c1	x	3	i	13	-4	1.7	0.0044*	0.00034*	0.022*	0.0037*	0.0081*	u
COCCN(C(=O)CSc1nc2ccccc2c(=O)n1CC(C)C)c1c(N)n(Cc2ccccc2)c(=O)[nH]c1=O	13*	7	i	21	3	1	0.012*	0.054*	0.037	0.024*	0.05*	0.016*
COC(=O)c1sc(NC(=S)NC(=O)c2ccccc2F)nc1C	36*	-5	i	7	5	-0.17	0.0079	0.037*	u	0.033*	0.04*	0.022*
CC(C)c1ccc(S(=O)(=O)/N=C2\C=C(NS(=O)(=O)c3ccccc3)C(=O)c3ccccc32)cc1	x	x	x	x	1	x	x	x	x	x	x	x
CC(C)c1nc2sc3c(=O)[nH]c(=S)[nH]c3c2c2c1CCCC2	-1.5	0	x	x	5	-0.68	x	x	x	x	x	x
Cc1cc(NC(=O)COC(=O)C(Nc2ccc(C(F)(F)F)cc2Cl)C(C)C)no1 (centres undefined)	-7.2*	5	i	79*	29	-0.03	0.0077	0.0036	0.034	0.007	0.02	0.0088
Cc1ccc(C(=O)N/C(=C\c2ccccc2)C(=O)NCCCn2ccnc2)cc1	0.0065	1	i	-2	-6	-0.44	x	x	x	x	x	x
O=C(c1cc(COc2ccc(F)c(F)c2)on1)N1CCN(C2CCCCC2)C(=O)C1	x	x	x	x	2	x	x	x	x	x	x	x
O=C(CN1CCN(c2ccc(F)cc2)CC1)Nc1nccs1	x	x	x	x	3	x	x	x	x	x	x	x
CC1CCCN(C(=O)Cn2nnc(-c3ccc([N+](=O)[O-])cc3)n2)C1 (centres undefined)	x	x	x	x	-4	x	x	x	x	x	x	x
Cc1cnc(C(=O)OCC(=O)c2ccc[nH]2)cn1	x	x	x	x	9	x	x	x	x	x	x	x
O=C(O)c1cccc(NC(=S)NC(=O)c2ccc(-c3ccccc3)cc2)c1	-6.1*	3	i	-23	13	x	u	0.0053	0.022*	0.0057*	0.013*	u
CC(C)/C(C=O)=C(/NC1CCCCC1)c1ccccc1	x	x	x	x	-5	x	x	x	x	x	x	x
CCN1CCN(c2nc3c(C)cccn3c(=O)c2/C=C(\C#N)C(=O)NC)CC1	x	x	x	x	-2	x	x	x	x	x	x	x
Cc1cc(C(=O)NC(=S)Nc2ccccc2N2CCCC2)ccc1[N+](=O)[O-]	2.3	-14	i	16	-8	-0.31	x	x	x	x	x	x
